The source made the active and inactive calls. No cut-off for these calls is given here.

By logP is commonly meant a log measure of how a compound divides between an organic and an aqueous phase. Read a low logP as a more hydrophilic compound. As a reminder, the logD is lipophilicity at a set pH, counting ionised and neutral species. A low value points to lower lipophilicity. In general, IC90 refers to the point of the concentration-response curve where the effect stands at 90%. A high value points to a need for much substance.

A short description of series [1]: Toxicity in human RBC assessed as hemolysis at 50 uM. To be noted: erythrocyte. It is filed as cell-based. The method in brief: (§1)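 Human RBC at 5% Htc in PBS-glucose held 2 h at 37°C with a range of compound concentrations, alone or with 10 μM FP. Cells spun down; hemolysis read as A412 of released Hb in supernatant. Five experiments in triplicate.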
Series [2] in a line: Toxicity in human RBC assessed as potentiation of ferriprotoporphyrin 9-induced hemolysis at 50 uM after 2hrs in presence of 10 uM. The format is cell-based. To be noted: erythrocyte. The method in brief:
as §1

Series [3] is described as follows: Toxicity in human RBC assessed as hemolysis at 50 uM at 40 degC in presence of 10 uM ferriprotoporphyrin 9. The format is cell-based, Erythrocyte. To be noted: human red blood cells (RBC), read-out: Activity. In outline: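 Hemolysis assay as for the 37°C format (5% Htc RBC, PBS-glucose, 2 h, 10 μM FP, supernatant A412 read-out), but run at 40°C.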
Series [4] can be described thus: Toxicity in human RBC assessed as hemolysis pretreated at 50 uM for 30 mins followed by washing and incubated with 40 uM ferriprotoporphyrin 9 for 2hrs. It is filed as cell-based. To be noted: erythrocyte. The method in brief:
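RBC exposed 30 min to 50 μM compound, washed, then held 2 h with 40 μM FP; hemolysis read from supernatant Hb at A412.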

Series [5] can be described thus: Octanol-water partition coefficient, log P of the compound. The format is physicochemical.
Series [6] can be described thus: Distribution coefficient, log D of the compound at pH 7.4. The settings on record: octanol/water. The format is physicochemical.
The nature of series [7]: Vacuolar accumulation ratio of the compound at pH 5.2. The format is ADME. In outline: (§2)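 VAR taken as antilog of calculated log D7.4 minus calculated log D5.2. log D from log P and pKa values measured potentiometrically at 25°C in 0.15 M KCl (n-octanol/0.15 M KCl partitioning). LAR calculated by an earlier published procedure.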
A short description of series [8]: Lipid accumulation ratio of the compound. The format is physicochemical. In outline:
as §2

The test system of series [9] is Plasmodium falciparum. Description: Antiplasmodial activity against chloroquine-susceptible Plasmodium falciparum D10. It is filed as functional, organism-based.
Series [10] relates to Plasmodium falciparum. Kind of series: Antiplasmodial activity against chloroquine-resistant Plasmodium falciparum W2. It is filed as functional, organism-based.
Series [11] is filed under the species Homo sapiens. Kind of series: Ratio of binding affinity to human RBC membrane parasitized with Plasmodium falciparum D10 to binding affinity to normal human RBC. The method in brief: (§3)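 Human A+ RBC (citrate-phosphate-dextrose, ≤10 days), washed in cold PBS, held at 15% Htc in PBS-5 mM glucose. Incubation with compound (10 to 50 μM, 50 μM for parasitized comparisons) 30 min at 37°C. Normal RBC or D10/W2-parasitized RBC at 4,0% parasitemia. Cells pelleted, washed free of unbound drug, extracted into CHCl3-1 N HCl, quinoline read by fluorescence.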

For series [12], the species on record is Homo sapiens. Description: Ratio of binding affinity to human RBC membrane parasitized with Plasmodium falciparum W2 to binding affinity to normal human RBC. In outline: as §3
Series [13] is described as follows: Drug uptake in human RBC at 50 uM in absence of 10 um ferriprotoporphyrin 9. It is filed as ADME, cell-based. The settings on record: erythrocyte. In outline:
(§4)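 Washed human RBC given 50 μM compound for 30 min at 37°C, with or without 10 μM FP. Total uptake and membrane-bound fraction measured fluorimetrically after washing and CHCl3-1 N HCl extraction. One representative experiment in triplicate.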

For another series, the system named is Erythrocyte. Description: Induction of denaturation of hemoglobin in human RBC in acidic condition assessed as denatured hemoglobin level per millimitre of packed RBC. The format is functional. In outline:
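Fitch-Russell method: intact RBC from 50 μl packed cells brought to 10 ml in 150 mM sodium acetate pH 5.0, held 90 min at 39°C with or without compound at 100 μM. Pellets spun at 3,500 × g, washed thrice in acetate, dissolved in 10 mM Tris-HCl, 2.5% SDS, 0.2 N NaOH; denatured Hb taken as FP from A412 minus A700.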

Series [14] has as its system Plasmodium falciparum. Kind of series: Resistance index, ratio of IC50 for chloroquine-resistant Plasmodium falciparum W2 to IC50 for chloroquine-susceptible Plasmodium falciparum D10. It is filed as functional.
Series [15] is filed under the species Homo sapiens. Kind of series: Binding affinity to normal human RBC membrane in presence of 15% hematocrit by fluorimetric method. In outline:
as §3

Series [16] is described as follows: Drug uptake in human RBC at 50 uM in presence of 10 um ferriprotoporphyrin 9. It is filed as ADME, cell-based. The settings on record: erythrocyte. In outline: as §4
The next series concerns Ferriprotoporphyrin IX. Description: Binding affinity to ferriprotoporphyrin 9sassessed as quenching of Soret band in presence of 40% DMSO-10 mM sodium phosphate buffer at pH 6.0. In outline: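 Heme (FP, fresh stock in 0.02 N NaOH diluted in PBS) at 15 μM final in 10 mM sodium phosphate pH 6.0 with 40% DMSO, compound added at 1 to 200 μM; absorption spectra read after 2 min, Soret band quenching followed. Job's plot run in parallel (FP plus compound totalling 10 μM, A400 difference vs molar ratio). Three experiments in triplicate.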

A short description of series [17]: Inhibition of beta-hematin formation by BHIA assay. The format is functional.

With `Clc1ccc2c(N[C@H]3CCCN4CCCC[C@H]34)ccnc2c1`, the Activity entry in series [1] was “Non-toxic”; in series [2], “Toxic”; in series [4], “Non-toxic”; in the series filed under Homo sapiens [15] it was “Dose-dependent effect”. Also, in series [3], the hemolysis at 50 µM came out at 50%. Besides, the logP in [5] amounted to 4.57. For the same compound, the logD in series [6] was 2.69. The Ratio is 14900 in series [7], 490 in series [8], 2 in the series listed under Homo sapiens [11] and 1.5 in the series listed under Homo sapiens [12]. Further, the results for the IC50 (with Plasmodium falciparum [9]; with Plasmodium falciparum [10]; in [17]) were 24.2 nM, 21.3 nM and 1.12 equiv, respectively. Further, the IC90 with Plasmodium falciparum [9] came out at 35.1 nM; in the series with Plasmodium falciparum [10], 33.1 nM. For the same compound, the Drug uptake in series [13] was found to be 18%; in series [16] it was 50%. Further, the result in the series with Erythrocyte and in the series with Ferriprotoporphyrin IX was Active. Besides, the “Ratio IC50” value in the series with Plasmodium falciparum [14] came to 0.88. In series [17], the inhibition entry was “Dose-dependent effect”.
On to `Clc1ccc2c(NC[C@@H]3CCCN4CCCC[C@H]34)ccnc2c1`, for which the Activity entry in series [1] was “Non-toxic”; in [2] it was “Toxic”; in series [4], “Non-toxic”; in the series filed under Homo sapiens [15] it was “Dose-dependent effect”. Also, the hemolysis at 50 µM in [3] came out at 28%. In series [5], this compound had a logP of 4.94. This compound also registered a logD in series [6] of 2.26. In addition, the Ratio in series [7] was found to be 22600; in [8], 182; in the series filed under Homo sapiens [11], 1.5; in the series filed under Homo sapiens [12], 2. For the same compound, the IC50 worked out at 26.4 nM in the series with Plasmodium falciparum [9], 41.8 nM in the series with Plasmodium falciparum [10] and 1.52 equiv in series [17]. For the same compound, the concentration for an effect of 90% (IC90) turned out to be 34.3 nM in the series on Plasmodium falciparum [9] and 54.9 nM in the series with Plasmodium falciparum [10]. The Drug uptake in series [13] worked out at 18%; in series [16], 50%. For the same compound, the result in the series on Erythrocyte and with Ferriprotoporphyrin IX was Active. The “Ratio IC50” value with Plasmodium falciparum [14] is 1.59. Moreover, in [17], the inhibition result is “Dose-dependent effect”.
With `CCN(CC)CCCC(C)Nc1ccnc2cc(Cl)ccc12` (stereo not drawn) [CHLOROQUINE], the Activity entry is “Non-toxic” in series [1]; “Toxic” in [2]; “Non-toxic” in series [4]; 40 nmol/h in the series with Erythrocyte; “Dose-dependent effect” in the series filed under Homo sapiens [15]. Also, the hemolysis at 50 µM in series [3] was 84%. Besides, the 90% effect concentration (IC90) is 44.6 nM in the series on Plasmodium falciparum [9] and 441 nM with Plasmodium falciparum [10]. In series [13], this compound displayed a Drug uptake of 10%.

The record behind these values is ChEMBL document CHEMBL1671669, “Novel antimalarial aminoquinolines: heme binding and effects on normal or Plasmodium falciparum-parasitized human erythrocytes” (Antimicrob Agents Chemother, 2009).
